Measured values from ChEMBL document CHEMBL5712908, “A genome-wide RNAi screen reveals essential therapeutic targets of breast cancer stem cells” (2019).
The source made the active and inactive calls. No cut-off for these calls is given here.

How the values were obtained:
MDA-MB-436 = test: Antitumor activity against human MDA-MB-436 cells assessed as K-score by measuring ALDHbr cells by LSR2 cytometer; assay type: functional
Outline: (§1)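 Cell lines exposed for 72 h in adherent culture to a range of concentrations centred on the MTS-derived IC50. ALDHbr proportion measured by ALDEFLUOR flow cytometry (LSR2). K-score is the linear regression coefficient, on log10-transformed doses, between the untreated condition and the dose predicted to give a 50% decrease or increase in ALDHbr proportion versus control.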

Breast cancer cell line [1] = test: Antitumor activity against human CRCM434 negative breast cancer cells orthotopically xenografted in NSG mouse model of PDX assessed as reduction in tumor volume at 3 mg/kg, ip daily for 14 days; assay type: functional, organism-based; conditions: time 14.0 day
Outline: (§2)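 Chemo-naïve triple-negative PDX cells injected at 100,000 per fat pad, two fat pads per NSG mouse. At ~80 mm³ tumours, mice received i.p. 3 mg/kg daily for 14 days or 50 mg/kg 5 of 7 days for 2 weeks; placebo was DMSO/HPCD 10% (1:9). Five mice (10 tumours) per group. Tumour growth monitored; after 2 weeks tumours dissociated, mouse cells excluded via anti-H2Kd, ALDHbr measured by ALDEFLUOR flow cytometry and normalised to vehicle.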

SUM-159-PT [2] = test: Anticancer activity against human SUM159 cells expressing BFP assessed as reduction in ALDHbr cell at 50 nM by LSR2 cytometer analysis; assay type: functional
Breast cancer cell line [3] = test: Antitumor activity against human reimplanted CRCM434 negative breast cancer cells orthotopically xenografted in NSG mouse model of PDX assessed as reduction tumor volume at 3 mg/kg, ip daily for 14 days by limiting dilation analysis; assay type: functional, organism-based; conditions: time 14.0 day
Outline: (§3)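 After 2 weeks of i.p. treatment (3 mg/kg daily or 50 mg/kg 5 of 7 days), dissociated PDX tumour cells reimplanted into secondary NSG mice at 50, 500 or 5,000 cells. A mouse counted as tumour-bearing once a tumour reached 10 mm. bCSC frequency per 10,000 cells estimated by ELDA; pairwise chi-square test.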

Breast cancer cell line [4] = test: Antitumor activity against human CRCM494 negative breast cancer cells orthotopically xenografted in NSG mouse model of PDX assessed as reduction in tumor volume at 3 mg/kg, ip daily for 14 days; assay type: functional, organism-based; conditions: time 14.0 day; outline: as §2
SUM-159-PT [5] = test: Antitumor activity against human SUM159 cells assessed as K-score by measuring ALDHbr cells by LSR2 cytometer; assay type: functional; outline: as §1
[6] = Antitumor activity against human BrCa-MZ-01 cells assessed as K-score by measuring ALDHbr cells by LSR2 cytometer; assay type: functional; outline: as §1
SUM-159-PT [7] = test: Synergistic anticancer activity against human SUM159 cells expressing BFP assessed as reduction in ALDHbr cell 50 nM in presence of JQ1 by LSR2 cytometer analysis; assay type: functional
[8] = Antitumor activity against human S68 cells assessed as K-score by measuring ALDHbr cells by LSR2 cytometer; assay type: functional; outline: as §1
Breast cancer cell line [9] = test: Antitumor activity against human reimplanted CRCM404 negative breast cancer cells orthotopically xenografted in NSG mouse model of PDX assessed as reduction tumor volume at 3 mg/kg, ip daily for 14 days by limiting dilation analysis; assay type: functional, organism-based; conditions: time 14.0 day; outline: as §3
Breast cancer cell line [10] = test: Antitumor activity against human CRCM494 negative breast cancer cells orthotopically xenografted in NSG mouse model of PDX assessed as reduction ALDHbr cells at 3 mg/kg, ip daily for 14 days by LSR2 cytometer analysis; assay type: functional, organism-based; conditions: time 14.0 day; outline: as §2
SUM-159-PT [11] = test: Anticancer activity against human SUM159 cells assessed as decrease in secondary tumor sphere formation incubated for 72 hrs by Extreme limiting dilution analysis; assay type: functional, cell-based
Outline: (§4)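 Cells drug-treated in adherent culture for 72 h, then plated as single cells in ultra-low attachment 96-well plates in serum-free mammary epithelium basal medium. Plating at 25/10/5/3/2/1 cells per well, 18–36 wells per condition. Wells with ≥1 sphere after 10 days scored positive. Secondary spheres were made by dissociating primary spheres. Frequency by ELDA; n = 4; pairwise chi-square test.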

Breast cancer cell line [12] = test: Antitumor activity against human reimplanted CRCM494 negative breast cancer cells orthotopically xenografted in NSG mouse model of PDX assessed as reduction tumor volume at 3 mg/kg, ip daily for 14 days by limiting dilation analysis; assay type: functional, organism-based; conditions: time 14.0 day; outline: as §3
Breast cancer cell line [13] = test: Antitumor activity against human CRCM434 negative breast cancer cells orthotopically xenografted in NSG mouse model of PDX assessed as reduction ALDHbr cells at 3 mg/kg, ip daily for 14 days by LSR2 cytometer analysis; assay type: functional, organism-based; conditions: time 14.0 day; outline: as §2
Breast cancer cell line [14] = test: Synergistic antitumor activity against human CRCM404 negative breast cancer cells orthotopically xenografted in NSG mouse model of PDX assessed as reduction ALDHbr cells at 3 mg/kg, ip daily for 14 days cotreated with JQ1 by LSR2 cytometer analysis; assay type: functional; conditions: time 14 day
SUM-159-PT [15] = test: Anticancer activity against human SUM159 cells assessed as effect on RFP+/BFP+ cell ratio upto 5 uM after 72 hrs by […]; assay type: functional, cell-based
SUM-159-PT [16] = test: Induction of apoptosis in human SUM159 cells expressing ALDH upto 5 uM incubated for 72 hrs by ALDEFLUOR/YO-PRO-3/ Hoechst 33342 staining based high content imaging microscopic analysis; assay type: functional, cell-based
Outline: (§5)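 SUM159 at 3,000 cells/well on collagen plates, dosed at 6, 24 and 48 h post-seeding; 0.1% DMSO negative control, cisplatin positive control. At 72 h stained 30 min at 37°C with ALDEFLUOR, YO-PRO-3 and Hoechst 33342, then imaged ice-cold. YO-PRO-3-positive nuclei (above untreated signal) counted over total cells, per ALDHbr/ALDH- subpopulation; n = 6.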

Breast cancer cell line [17] = test: Synergistic antitumor activity against human CRCM494 negative breast cancer cells orthotopically xenografted in NSG mouse model of PDX assessed as reduction ALDHbr cells at 3 mg/kg, ip daily for 14 days cotreated with JQ1 by LSR2 cytometer analysis; assay type: functional; conditions: time 14 day
Breast cancer cell line [18] = test: Synergistic antitumor activity against human CRCM434 negative breast cancer cells orthotopically xenografted in NSG mouse model of PDX assessed as reduction ALDHbr cells at 3 mg/kg, ip daily for 14 days cotreated with JQ1 by LSR2 cytometer analysis; assay type: functional; conditions: time 14 day
SUM149PT = test: Antitumor activity against human SUM149 cells assessed as K-score by measuring ALDHbr cells by LSR2 cytometer; assay type: functional; outline: as §1
Breast cancer cell line [19] = test: Antitumor activity against human CRCM404 negative breast cancer cells orthotopically xenografted in NSG mouse model of PDX assessed as reduction ALDHbr cells at 3 mg/kg, ip daily for 14 days by LSR2 cytometer analysis; assay type: functional, organism-based; conditions: time 14.0 day; outline: as §2
SUM-159-PT [20] = test: Anticancer activity against human SUM159 cells assessed as decrease in primary tumor sphere formation incubated for 72 hrs by Extreme limiting dilution analysis; assay type: functional, cell-based; outline: as §4
SUM-159-PT [21] = test: Anticancer activity against human SUM159 cells expressing BFP assessed as reduction in ALDHbr cell at 5 to 500 nM by LSR2 cytometer analysis; assay type: functional, cell-based; conditions: dose 5-500 nM
SUM-159-PT [22] = test: Synergistic anticancer activity against human SUM159 cells assessed as decrease in primary tumor sphere formation at 62 nM incubated for 72 hrs in presence of JQ1 by Extreme limiting dilution analysis; assay type: functional
Outline: (§6)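 72 h adherent pretreatment (Sal/JQ1 62 nM/62 nM; docetaxel added at 2 nM where used), then single cells plated in ultra-low attachment 96-well plates in serum-free mammary epithelium basal medium at 25/10/5/3/2/1 cells/well (18–36 wells/condition). Wells with ≥1 sphere after 10 days scored positive; sphere-forming frequency by ELDA. Secondary spheres from dissociated primary spheres. n = 4; pairwise chi-square.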

SUM-159-PT [23] = test: Synergistic anticancer activity against human SUM159 cells assessed as decrease in secondary tumor sphere formation at 62 nM incubated for 72 hrs in presence of JQ1 by Extreme limiting dilution analysis; assay type: functional; outline: as §6
SUM-159-PT [24] = test: Induction of apoptosis in human SUM159 cells expressing ALDHbr upto 5 uM incubated for 72 hrs by ALDEFLUOR/YO-PRO-3/ Hoechst 33342 staining based high content imaging microscopic analysis; assay type: functional, cell-based; outline: as §5
Breast cancer cell line [25] = test: Antitumor activity against human CRCM404 negative breast cancer cells orthotopically xenografted in NSG mouse model of PDX assessed as reduction in tumor volume at 3 mg/kg, ip daily for 14 days; assay type: functional, organism-based; conditions: time 14.0 day; outline: as §2

With CC[C@@H](C(=O)[C@@H](C)[C@@H](O)[C@H](C)[C@@H]1O[C@@H]([C@@H](CC)C(=O)O)CC[C@@H]1C)[C@H]1O[C@]2(C=C[C@@H](O)[C@]3(CC[C@@](C)([C@H]4CC[C@](O)(CC)[C@H](C)O4)O3)O2)[C@H](C)C[C@@H]1C [SALINOMYCIN] the Activity (MDA-MB-436) was -0.12, the Activity (Breast cancer cell line [1]) was “inactive” and the “fold change (FC)” value (SUM-159-PT [2]) was 2. For the same molecule, the Activity (Breast cancer cell line [3]) was “Active”, the Activity (Breast cancer cell line [4]) was “inactive” and the Activity (SUM-159-PT [5]) was -0.14. For the same molecule, the Activity [6] was -0.07, the “fold change (FC)” value (SUM-159-PT [7]) was 4 and the Activity [8] was -0.19. For the same molecule, the Activity (Breast cancer cell line [9]) was “Active”, the Activity (Breast cancer cell line [10]) was “Active” and the Activity (SUM-159-PT [11]) was “Active”. The Activity (Breast cancer cell line [12]) was “Active”, the Activity (Breast cancer cell line [13]) was “Active” and the “fold change (FC)” value (Breast cancer cell line [14]) was 2. The Activity (SUM-159-PT [15]) was “inactive”, the Activity (SUM-159-PT [16]) was “Active” and the “fold change (FC)” value (Breast cancer cell line [17]) was 2. The “fold change (FC)” value (Breast cancer cell line [18]) was 2, the Activity (SUM149PT) was -0.06 and the Activity (Breast cancer cell line [19]) was “Active”. For the same molecule, the Activity (SUM-159-PT [20]) was “Active”, the Activity (SUM-159-PT [21]) was “Active” and the “fold change (FC)” value (SUM-159-PT [22]) was 2.4. For the same molecule, the “fold change (FC)” value (SUM-159-PT [23]) was 5.4, the Activity (SUM-159-PT [24]) was “Active” and the Activity (Breast cancer cell line [25]) was “inactive”.
